Laboratory results from ChEMBL document CHEMBL2163264, “Identification and synthesis of substituted pyrrolo[2,3-d]pyrimidines as novel firefly luciferase inhibitors” (Bioorg Med Chem, 2012).
The source made the active and inactive calls. The rule behind the calls is not given here.

target: T1, Luciferin 4-monooxygenase (Photinus pyralis, UniProt P08659); experiment: Mixed-type inhibition of Photinus pyralis luciferase using D-luciferin as substrate after 20 mins by Michaelis-Menten plot
Method in brief: (§1)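 Photinus pyralis firefly luciferase (32 nM) in buffer A (1 M glycine-Tris, 10 mM EDTA, 100 mM MgSO4, pH 7.8) preincubated with inhibitor or buffer 20 min in the dark at room temperature. D-luciferin varied 3.125–200 µM with ATP fixed at 250 µM. Luminescence read. Apparent Km and Vmax from nonlinear Michaelis–Menten fit. Three independent assays in triplicate.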

T1 sequence (P08659 whole entry): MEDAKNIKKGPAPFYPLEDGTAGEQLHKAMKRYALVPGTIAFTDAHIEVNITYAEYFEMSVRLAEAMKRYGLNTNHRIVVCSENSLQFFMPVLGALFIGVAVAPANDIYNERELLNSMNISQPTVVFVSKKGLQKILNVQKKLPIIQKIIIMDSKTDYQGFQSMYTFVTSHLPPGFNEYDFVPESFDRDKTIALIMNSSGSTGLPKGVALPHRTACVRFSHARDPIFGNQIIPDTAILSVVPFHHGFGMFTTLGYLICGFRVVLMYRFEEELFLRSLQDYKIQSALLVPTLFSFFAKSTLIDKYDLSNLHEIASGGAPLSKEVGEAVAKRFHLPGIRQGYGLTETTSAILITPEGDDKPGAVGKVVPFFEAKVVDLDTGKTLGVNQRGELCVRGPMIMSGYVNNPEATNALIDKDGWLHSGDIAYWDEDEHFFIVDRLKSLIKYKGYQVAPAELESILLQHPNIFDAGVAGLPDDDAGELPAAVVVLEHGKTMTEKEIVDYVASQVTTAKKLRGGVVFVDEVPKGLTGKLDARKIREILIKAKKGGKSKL

Ki [nM]	SMILES
220	CC(C)n1ccc2c(Oc3ccc(N)cc3)ncnc21

target: Luciferin 4-monooxygenase (Photinus pyralis) (UniProt P08659); experiment: Mixed-type inhibition of Photinus pyralis luciferase using D-luciferin as substrate at 10 uM after 20 mins by bioluminescence assay
Sequence (P08659 whole entry): as above

inhibition [%]	SMILES
46	Nc1ccc(Oc2ncnc3c2ccn3Cc2ccccc2)cc1
33	CCOC(=O)Cn1ccc2c(Oc3ccc(N)cc3)ncnc21
21	NC(=O)Cn1ccc2c(Oc3ccc(N)cc3)ncnc21
26	COc1ccc(Cn2ccc3c(Oc4ccc(N)cc4)ncnc32)cc1
7	Nc1ccc(Oc2ncnc3c2ccn3Cc2ccc(C(F)(F)F)cc2)cc1
31	CSc1nc(Oc2ccc(N)cc2)c2ccn(C(C)C)c2n1
19	Nc1ccc(Oc2ncnc3[nH]ccc23)cc1
48	Cn1ccc2c(Oc3ccc(N)cc3)ncnc21
9	CC(C)n1ccc2c(Oc3ccc(N)cc3)nc(S(C)(=O)=O)nc21

target: T1, Luciferin 4-monooxygenase; experiment: Uncompetitive inhibition of Photinus pyralis luciferase using 50 uM D-luciferin as substrate after 20 mins by nonlinear regression analysis in presence of 25 to 500 uM ATP
Method in brief: (§2)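 ATP-dependence kinetics: 32 nM P. pyralis luciferase in pH 7.8 glycine-Tris/EDTA/MgSO4 buffer, preincubated 20 min with inhibitor in the dark at room temperature. ATP varied 25–500 µM with D-luciferin fixed at 50 µM, read by bioluminescence. Double-reciprocal plots were examined. Apparent Km and Vmax came from nonlinear Michaelis–Menten fitting. Three independent assays in triplicate.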

Ki [nM]	SMILES
340	CC(C)n1ccc2c(Oc3ccc(N)cc3)ncnc21

target: T1, Luciferin 4-monooxygenase; experiment: Competitive inhibition of Photinus pyralis luciferase using 3.125 to 200 uM D-luciferin as substrate after 20 mins by Michaelis-Menten plot in presence of 250 uM ATP; method in brief: as §1

Ki [nM]	SMILES
1430	CC(C)n1ccc2c(Oc3ccc(N)cc3)ncnc21

target: Luciferin 4-monooxygenase (Photinus pyralis) (UniProt P08659); experiment: Uncompetitive inhibition of Photinus pyralis luciferase using 50 uM D-luciferin as substrate after 20 mins by Lineweaver-Burk plot in presence of 25 to 500 uM ATP; method in brief: as §2

inhibition	SMILES
Active	CC(C)n1ccc2c(Oc3ccc(N)cc3)ncnc21

target: T1, Luciferin 4-monooxygenase; experiment: Mixed-type inhibition of Photinus pyralis luciferase using D-luciferin as substrate after 20 mins by bioluminescence assay; method in brief: as §1

IC50 [nM]	SMILES
60	C=C(C)Cn1ccc2c(Oc3ccc(NC)cc3)ncnc21
7530	CC(C)=CCn1ccc2c(Oc3ccc(N)cc3)ncnc21
70	CNc1ccc(Oc2ncnc3c2ccn3CC(C)(C)C)cc1
7300	CC(C)n1ccc2c(Oc3ccccc3N)ncnc21
290	Nc1ccc(Oc2ncnc3c2ccn3C2CCCC2)cc1
6460	CC(C)CCn1ccc2c(Oc3ccc(N)cc3)ncnc21
2240	C=CCn1ccc2c(Oc3ccc(N)cc3)ncnc21
360	CC(C)n1ccc2c(Oc3ccc(N)cc3)ncnc21
90	C=C(C)Cn1ccc2c(Oc3ccc(N(C)C)cc3)ncnc21
9430	C=C=Cn1ccc2c(Oc3ccc(N)cc3)ncnc21
120	CN(C)c1ccc(Oc2ncnc3c2ccn3CC(C)(C)C)cc1
310	CC(C)Cn1ccc2c(Oc3ccc(N)cc3)ncnc21
10800	CC(C)n1ccc2c(Oc3ccc(N)cc3)nc(N)nc21
80	CC(C)(C)Cn1ccc2c(Oc3ccc(N)cc3)ncnc21
3510	CCn1ccc2c(Oc3ccc(N)cc3)ncnc21
130	CNc1ccc(Oc2ncnc3c2ccn3C(C)C)cc1
120	C=C(C)Cn1ccc2c(Oc3ccc(N)cc3)ncnc21
14700	CC(C)n1ccc2c(Oc3cccc(N)c3)ncnc21
180	CC(C)n1ccc2c(Oc3ccc(N(C)C)cc3)ncnc21
